Measurements from ChEMBL document CHEMBL4184228, “Reversed isoniazids: Design, synthesis and evaluation against Mycobacterium tuberculosis” (Bioorg Med Chem, 2018).
In brackets after ≈: the same amount, converted by molar mass. Activity calls are given as the source filed them.

Key:
[1] = system: Mycobacterium tuberculosis; experiment: Antimycobacterial activity against XDR Mycobacterium tuberculosis isolate TT149 at 10 uM by two fold serial dilution based fluorescence assay; type: functional
How it was run: (§1)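 MGIT 960 (BACTEC) broth assay in 7H9 with 1% OADC and 0.05% Tween 80. Compounds are 10 mM DMSO stocks, two-fold serially diluted, final DMSO ≤1.2%, top concentration 10 µM. Tubes incubated at 37°C with growth units read daily. MIC99 is set against a 1% drug-free growth control tube.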

[2] = system: Mycobacterium tuberculosis; experiment: Antimycobacterial activity against XDR Mycobacterium tuberculosis isolate X_3 at 10 uM by two fold serial dilution based fluorescence assay; type: functional; how it was run: as §1
[3] = system: Mycobacterium tuberculosis; experiment: Antimycobacterial activity against Mycobacterium tuberculosis H37Rv by two fold serial dilution based fluorescence assay; type: functional; how it was run: as §1
[4] = Cytotoxicity against human THP1 cells assessed as decrease in cell viability after 24 hrs by MTT assay; type: cell-based; conditions: THP-1 cells
How it was run: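 THP-1 cells at 1.5 x 10^4/well are exposed to a range of compound concentrations for 24 h. MTT is then added for 4 h at 37°C, followed by solubilisation buffer for 30 min. A570 is read. Cytotoxicity % = 100 − [100 × (OD with drug/OD without drug)]. An IC20 cut-off is used to set concentrations for the macrophage work.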

CHO = experiment: Cytotoxicity against CHO cells; type: cell-based; conditions: Cricetulus griseus
[5] = system: Mycobacterium tuberculosis; experiment: Antimycobacterial activity against XDR Mycobacterium tuberculosis isolate X_61 by two fold serial dilution based fluorescence assay; type: functional; how it was run: as §1
[6] = system: Mycobacterium tuberculosis; experiment: Antimycobacterial activity against XDR Mycobacterium tuberculosis isolate X_60 by two fold serial dilution based fluorescence assay; type: functional; how it was run: as §1

Row | SMILES | Activity [1] | Activity [2] | MIC99 [3] [µM] | IC20 at 24 h [4] [µM] | IC50 (CHO) [µM] | MIC99 [5] [µM] | MIC99 [6] [µM] | MIC99 [1] [µM] | MIC99 [2] [µM]
1 | O=C(NNCCCN1c2ccccc2Sc2ccccc21)c1ccncc1 | inactive | inactive | 1 (≈ 0.376 µg/mL) | > 100 | – | – | – | – | –
2 | O=C(NNCCCN1CCC(N2c3ccccc3Sc3ccc(Cl)cc32)CC1)c1ccncc1 | inactive | inactive | 1 (≈ 0.494 µg/mL) | 2.2 | 37.4 | > 10 | > 10 | – | –
3 | O=C(NNCCCN1CCC(=C2c3ccccc3C=Cc3ccccc32)CC1)c1ccncc1 | inactive | inactive | 1.25 (≈ 0.563 µg/mL) | – | 148 | 5 (≈ 2.25 µg/mL) | > 10 | – | –
4 | O=C(NNCCCN1CCN(C(c2ccccc2)(c2ccccc2)c2ccccc2)CC1)c1ccncc1 | inactive | inactive | 1.25 (≈ 0.632 µg/mL) | – | 97.6 | 2.5 (≈ 1.26 µg/mL) | 2.5 (≈ 1.26 µg/mL) | – | –
5 | O=C(NNCCCN1c2ccccc2Sc2ccccc21)c1ccccc1 | inactive | inactive | > 10 | > 100 | – | – | – | – | –
6 | O=C(NNCCCN1CCN(C(c2ccccc2)c2ccccc2)CC1)c1ccncc1 | inactive | inactive | 5 (≈ 2.15 µg/mL) | – | 48.1 | 5 (≈ 2.15 µg/mL) | > 10 | – | –
7 | O=C(NNCCCN1CCN(CC(O)(c2ccccc2)c2ccccc2)CC1)c1ccncc1 | inactive | inactive | 1.25 (≈ 0.574 µg/mL) | – | 174 | 5 (≈ 2.3 µg/mL) | > 10 | – | –
8 | O=C(NNCCCNCCCN1c2ccccc2Sc2ccccc21)c1ccncc1 | inactive | inactive | 5 (≈ 2.17 µg/mL) | – | – | – | – | – | –
9 | CN(C)CCCN1c2ccccc2Sc2ccc(Cl)cc21 [CHLORPROMAZINE] | – | – | – | 4 | – | – | – | – | –
10 | O=C(NNCCCN1CCC(=C2c3ccccc3Sc3ccc(Cl)cc32)CC1)c1ccncc1 | inactive | inactive | 0.625 (≈ 0.307 µg/mL) | – | 296 | 2.5 (≈ 1.23 µg/mL) | > 10 | – | –
11 | O=C(NNCCCN1c2ccccc2Sc2ccc(Cl)cc21)c1ccncc1 | inactive | inactive | 0.25 (≈ 0.103 µg/mL) | 24.4 | – | – | – | – | –
12 | O=C(NNCCCN1c2ccccc2Sc2ccc(Cl)cc21)c1ccccc1 | inactive | inactive | > 10 | > 100 | – | – | – | – | –
13 | O=C(NNCCCN1CCC(=C2c3ccccc3Sc3ccccc32)CC1)c1ccncc1 | inactive | inactive | 1.25 (≈ 0.571 µg/mL) | – | 152 | 2.5 (≈ 1.14 µg/mL) | > 10 | – | –
14 | O=C(NNCCCNCCCN1c2ccccc2Sc2ccc(Cl)cc21)c1ccncc1 | inactive | inactive | 5 (≈ 2.34 µg/mL) | – | – | – | – | – | –
15 | O=C(NNCCCN1c2ccccc2CCc2ccccc21)c1ccncc1 | inactive | inactive | 1 (≈ 0.372 µg/mL) | > 100 | – | – | – | – | –
16 | O=C(NNCCCN1CCC(N2c3ccccc3Sc3ccccc32)CC1)c1ccncc1 | inactive | inactive | 5 (≈ 2.3 µg/mL) | – | 122 | 2.5 (≈ 1.15 µg/mL) | > 10 | – | –
17 | NNC(=O)c1ccncc1 [ISONIAZID] | – | – | 0.73 (≈ 0.1 µg/mL) | > 100 | > 100 | 2.5 (≈ 0.343 µg/mL) | > 10 | > 10 | > 10
18 | O=C(NNCCCN1CCN(C2c3ccccc3CCc3ccccc32)CC1)c1ccncc1 | inactive | inactive | 5 (≈ 2.28 µg/mL) | – | – | – | – | – | –
